Source: article PMC11362799 (The Journal of Biological Chemistry, 2024)
pIC50: −log10 of the molar value.

Molecular target: T1, human Gal-4C (Homo sapiens, UniProt P56470)
T1 sequence (P56470 179-323): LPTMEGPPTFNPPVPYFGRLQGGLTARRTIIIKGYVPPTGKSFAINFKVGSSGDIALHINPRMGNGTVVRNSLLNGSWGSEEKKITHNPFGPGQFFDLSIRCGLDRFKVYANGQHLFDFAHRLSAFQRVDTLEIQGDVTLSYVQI
Experiment: Competitive solid-phase assay: Gal-4C binding to immobilized asialofetuin
Method in brief: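 Human Gal-4C (residues 179–323, C-terminal His-tag, E. coli BL21) at 60 μg/ml final was preincubated 2 h at 37 °C with serially diluted glycan inhibitors; lactose was the reference. Mixtures went onto wells coated overnight at 4 °C with 10 µg/ml ASF (carbonate, pH 9.6) and BSA-blocked, for 2 h at 37 °C. Detection: biotinylated anti-Gal-4, HRP-streptavidin, TMB, A450. Values are means ± SEM from a representative of three experiments.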

## OC[C@H]1O[C@@H](O[C@H]2[C@H](O)[C@@H](O)C(O)O[C@@H]2CO)[C@H](O)[C@@H](O)[C@H]1O (mixture of isomers) [lactose]
  pIC50: 2.15
